# Shown are actives, neighbours in structure and some others; about 2.5% of the full set was active somewhere.
# MBD2 DNA inh = MBD2-methylated oligo binding inhibition; Q9UBB5; TR-FRET, MBD2 binding to methylated oligonucleotide; inhibition, % at 4.4 µM; actives 0.31% (n = 370,000); AID 686964; in the data active means inhibition above about 13%
# Target sequence (Q9UBB5 whole entry, looked up): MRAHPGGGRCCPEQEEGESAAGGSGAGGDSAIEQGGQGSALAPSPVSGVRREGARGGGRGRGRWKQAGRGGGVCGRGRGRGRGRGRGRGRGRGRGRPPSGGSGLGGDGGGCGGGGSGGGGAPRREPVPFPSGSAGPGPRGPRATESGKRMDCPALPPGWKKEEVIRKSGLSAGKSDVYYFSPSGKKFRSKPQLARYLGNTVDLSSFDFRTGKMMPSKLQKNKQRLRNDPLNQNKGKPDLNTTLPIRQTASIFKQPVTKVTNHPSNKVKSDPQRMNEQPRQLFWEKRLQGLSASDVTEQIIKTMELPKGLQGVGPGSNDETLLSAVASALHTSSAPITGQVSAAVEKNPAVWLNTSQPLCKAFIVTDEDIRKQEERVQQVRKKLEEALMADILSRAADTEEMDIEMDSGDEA
# DSG3 Ab inh = blocks pemphigus antibody binding to human desmoglein-3; P32926; DSG3-coupled beads, scFv-anti-DSG3-GFP binding, flow cytometry; active compounds read low; binding (percent of control), % at 10 µM; actives 0.48% (n = 310,000);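 active means binding more than 3 SD below its plate's average and above zero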;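 further: hits lower antibody fragment binding to DSG3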
# SUMO1-SIM PPI = SUMO1-SIM interaction modulation; P63165; SUMO1 binding to a labelled peptide, TR-FRET, 1 h; inhibition, % at 20 µM; actives 0.33% (n = 360,000); in the data active means inhibition above about 37%
# Target sequence (P63165 whole entry, looked up): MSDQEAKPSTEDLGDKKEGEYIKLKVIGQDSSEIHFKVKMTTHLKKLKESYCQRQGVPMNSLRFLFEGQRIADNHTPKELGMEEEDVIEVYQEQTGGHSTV
# DNMT1 block = DNMT1 (human) enzyme inhibition. AID 588458. actives 0.83% (n = 360,000). inhibition (reported as % activation of signal), % at 10 µM. P26358. DNMT1 molecular beacon, Hinp1I cleavage, fluorescence; in the data active means inhibition above about 50%
# UHRF1 MBD2 ctr = human UHRF1 methylated DNA binding inhibitors | Q96T88 | UHRF1 binding to methylated oligo, TR-FRET | inhibition, % at 4.4 µM | actives 0.75% (n = 370,000) | AID 687016; in the data active means inhibition above about 21%;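 further: UHRF1 SRA domain binding a hemimethylated CpG hairpin DNA probe; 0% = median of test compound wells and 100% = reference inhibitor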
# HCV NS3 hel inh = blocks Hepatitis C virus NS3 helicase unwinding. AID 1800. inhibition, % at 10.9 µM. actives 0.56% (n = 290,000). NS3 helicase DNA unwinding, Cy5 molecular beacon fluorescence;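 active means inhibition above the mean of all tested compounds plus 3 SD, set per campaign, cut at about 35% in these data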;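 further: 0% = DMSO wells and 100% = thioflavine S control wells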
#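 Compound dosing – single dose, 10.9 µM nominal final, DMSO 0.8% final · System – NS3 helicase fragment of HCV · Buffer or medium – MOPS pH 6.5, MgCl2, DTT, Tween20, BSA · Signal – Cy5 beacon fluorescence read at start and 1 h · Also added – annealed dual-labelled DNA beacon duplex, ATP-started · Schedule – 1 h at 25 °C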
# Starred values were filed as active, the others as inactive; / = no result shown.
SMILES,MBD2 DNA inh,DSG3 Ab inh,SUMO1-SIM PPI,DNMT1 block,UHRF1 MBD2 ctr,HCV NS3 hel inh
Cc1ccc(CNc2ccc(O)cc2)cc1,-8.0,97.7,68.0*,-5.9,-1.8,1.8
O=C(Nc1ccc(NC(=O)c2ccc([N+](=O)[O-])o2)cc1Cl)c1ccco1,-1.6,104.1,-14.8,-2.7,0.8,0.6
COc1ccc(CCNC(=O)CCOc2ccc(C)cc2)cc1OC,4.1,101.8,3.5,2.7,1.6,3.3
O=C(Nc1ccc(Cl)cc1Cl)c1cc2ccccc2o1,4.3,96.3*,-0.5,3.1,2.7,-0.2
CCOc1cc2[nH]c(=S)n(CCOC)c(=O)c2cc1OCC,-1.6,97.2,2.8,-2.3,0.0,-3.8
Cc1cc(C)c(N=Cc2c(O)n(-c3nccs3)c(=O)c3ccccc23)c(C)c1,5.6,100.2,-3.2,-6.3,27.3*,11.4
N=C(N)SCc1ccc(O)c([N+](=O)[O-])c1,-0.3,95.9,-16.0,-0.3,38.0*,3.8
Cc1ccc2nc(Cl)c(C#N)cc2c1,1.9,103.9,-11.8,2.2,-4.8,-0.8
O=C(Nc1ccc(Cl)c(Cl)c1)Nn1cnnc1,0.4,98.4,2.6,-4.4,-2.8,-12.4
Cc1cccc(C)c1OCCNC(=O)c1ccc2ccccc2n1,-0.1,-7.3*,-1.9,-1.1,-3.4,-11.2
COCCN1CC(CNC(=O)c2cc(COc3ccc(C)c(C)c3)on2)CC1=O (stereo not given),7.2,77.4,3.4,1.1,20.9*,-6.5
COc1ccc(NC(=O)CN(c2ccc(C)cc2)S(C)(=O)=O)c(OC)c1,0.0,102.4,-0.7,-2.2,39.8*,-15.1
O=C(c1ccco1)N1CCN(C(=O)c2ccccc2[N+](=O)[O-])CC1,-5.3,95.3,-0.3,-5.5,0.4,0.8
COC(=O)c1ccc(Cl)c(NC(=O)CN2CCC(C)CC2)c1,-5.8,104.2,2.5,-1.8,1.7,-4.9
CC(NC(=O)c1ccccc1F)c1nnc(SCC(=O)N2CCN(c3ccccc3)CC2)n1C (stereo not given),9.4,116.2,-0.2,0.3,15.8,5.1
CCOC(=O)c1sc2nc3c(cc2c1N)C(=O)CC(C)(C)C3,-6.6,85.0,-12.6,-4.4,6.3,-6.8
COc1nc(-c2cccs2)cc(-c2ccc(C)cc2)c1C#N,13.0,101.5,6.3,11.0,22.1*,-0.1
CC(NC(=O)CN(c1ccc(F)cc1)S(C)(=O)=O)c1ccccc1 (stereo not given),4.4,115.5,-3.2,0.3,0.8,11.4
COC(c1ccc(Cl)cc1)(c1ccc(Cl)cc1)C(Oc1nccc(C)n1)C(=O)O (stereo not given),-4.3,92.7,8.7,-1.4,0.4,30.3
Cc1ccc(-c2csc(NC(=O)/C=C/c3ccco3)c2C(=O)O)cc1,1.0,93.7,-5.1,43.6,31.5*,28.5
CCCCNC(=O)C1CCN(C(=O)Nc2ccc(C)cc2)CC1,-1.9,/,-2.4,0.7,1.1,-10.3
Cc1cc(C)cc(C(=O)Oc2cc(C)[nH]c(=O)c2[N+](=O)[O-])c1,0.4,130.9,1.2,-0.1,-0.5,-10.8
Cc1occc1C(=O)N(Cc1nc(-c2ccccc2)no1)C(C)C,4.8,121.8,-4.2,1.6,23.9*,3.7
CN1C(=CC=C2C=C(I)C(=O)C(I)=C2)C(C)(C)c2ccccc21,2.1,58.9*,-19.5,3.0,2.2,-4.5
N#Cc1cccc(NC(=O)CSc2ccccc2)c1,7.3,110.2,0.2,5.5,-1.4,0.3
SMILES,MBD2 DNA inh,DSG3 Ab inh,SUMO1-SIM PPI,DNMT1 block,UHRF1 MBD2 ctr,HCV NS3 hel inh
CC(C)(C)SCCNC(=O)CN(c1ccccc1)S(=O)(=O)c1ccccc1,-0.6,101.0,1.2,-1.0,1.9,-8.1
Nc1ccc2nc(SCc3ccccc3F)sc2c1,-1.2,104.5,1.1,-18.8,22.8*,-4.0
Nc1[nH]n(-c2ccccc2)c(=O)c1N=Nc1ccccc1[N+](=O)[O-],-4.9,/,-9.7,-3.0,-2.2,-0.4
COc1ccc(Cl)cc1NC(=O)CN1CCN(S(=O)(=O)N2CCC(C)CC2)CC1,-5.9,/,2.1,-3.2,4.3,-15.9
O=C(O)c1cc(-c2ccc(/C=N/N3C(=O)C4C5C=CC(CC5)C4C3=O)o2)ccc1Cl (stereo not given),4.8,103.7,-11.4,7.9,0.8,7.9
CN(C(=O)CSc1nnc(C(F)(F)F)n1C)c1c(N)n(Cc2ccccc2)c(=O)[nH]c1=O,-6.7,102.0,-5.2,6.0,1.9,/
COc1cc2c(cc1OC)C(SC)=NC1(CCCC1)C2,10.0,103.5,-0.2,-3.2,27.2*,-12.8
CC1(C)OC(=O)C2=C(CC(CCc3ccccc3)OC2CCc2ccccc2)O1 (stereo not given),-1.0,/,/,/,21.0*,/
O=c1[nH][nH]c2c1[C@@H](c1ccc(F)cc1)O[C@H](CCc1ccccc1)C2,-6.0,/,2.3,/,29.4*,/
CC(=O)Nc1ccc(N(C)C)cc1[N+](=O)[O-],-14.6,/,-16.5,-1.9,-8.3,6.8
O=C1c2c(O)cccc2Cc2cccc(O)c21,-5.5,63.8*,2.0,94.8*,-2.8,/
O=C(NCCN1C(=O)S/C(=C\c2ccc(Cl)c(Cl)c2)C1=O)c1cnccn1,-2.5,88.4*,0.5,-1.2,-3.1,7.9
Cn1c(=O)n(C)c2cc(/C=N/NC(=O)c3cc4cc(Br)ccc4o3)ccc21,-0.8,108.4,60.0*,-10.2,-0.5,-5.3
CCOC(=O)N1CCC(NC(=O)C(NS(=O)(=O)c2cccc3nsnc23)c2ccccc2)CC1 (stereo not given),-5.8,106.0,46.0*,0.6,-3.2,2.4
COC(=O)[C@]12C[C@H](CC(=O)NCC3CCCCC3)C(=O)N(CCc3ccc(OC)c(OC)c3)C1=C[C@H](C(C)(C)C)O[C@@H]2C,4.7,/,/,/,22.8*,/
COc1ccc(-c2nnn(CC(=O)NCCc3ccc(OC)c(OC)c3)n2)cc1,-0.3,38.1*,-4.3,0.8,-1.1,-6.4
Cc1ccc(CN2CCN(C(=O)c3ccncc3)CC2)cc1,-2.3,61.9*,1.3,1.9,1.1,-2.3
C[C@@H]1CN([C@H](C)CO)C(=O)c2cc(C#C[C@@H](C)O)cnc2O[C@H]1CN(C)C(=O)c1ccc(F)cc1,-2.3,100.6,0.3,4.7,-1.6,/
Cc1nc(NC(=O)/C=C/c2ccco2)sc1C,-6.3,-3.5*,-7.5,24.6,-1.5,9.3
COC(=O)c1ccc2nc(-c3ccc(OC)c(OC)c3)c(Cc3ccccc3C(F)(F)F)n2c1,5.4,/,/,/,23.5*,/
Cc1cccc(N2CCN(S(=O)(=O)c3cn(C)cn3)CC2)c1C,-1.5,107.2,5.7,2.0,-2.3,-0.2
COCCN(C(=O)COC(=O)CCC1CCCCC1)c1c(N)n(Cc2ccccc2)c(=O)[nH]c1=O,5.0,95.4,-5.7,3.5,1.7,/
